Source: PubChem BioAssay
Activity calls are given as the source filed them.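 The calls were made as follows, unless noted: active = mean duplicate potentiation above the buffer control mean plus 5 SD of buffer wells; inactive = the rest.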

What was measured:
[1] = thallium flux activation in parental CHO cells, counter-screen for KCNQ1 potentiator project (AID 493006;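 active = duplicate-averaged activation above buffer control mean plus 5 SD of those controls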;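 as to activation: fluorescence ratio of max minus min over baseline after K+ and Tl+ depolarization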); conditions: parental CHO-K1 cells, FluxOR thallium flux, at 10 µM; active compounds read high
Method in brief: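 Benchmarks – buffer and R-L3 controls · Assay system – untransfected host CHO-K1 cells with FluxOR thallium dye · Measure – fluorescence change ratio scaled 0% buffer, 100% R-L3 · Technique – kinetic thallium-flux fluorescence · Timing – overnight 37 °C plating, 90 min RT dye, 20 min compound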

[2] = biological target: Potassium voltage-gated channel subfamily KQT member 1 (Homo sapiens) (UniProt P51787); assay: KCNQ1 potassium channel potentiators, confirmation, FluxOR thallium flux, CHO cells, duplicates (AID 493007;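 active = potentiation averaged over duplicate wells exceeding buffer-only control mean by more than 3 SD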;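 as to outcome: cells depolarized by a potassium plus thallium sulfate stimulus after compound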); conditions: KCNQ1 cell line, FluxOR thallium flux fluorescence, at 10 µM; active compounds read high, % of reference activator effect, buffer zero
Potassium voltage-gated channel subfamily KQT member 1 (Homo sapiens), sequence (P51787 whole entry, looked up): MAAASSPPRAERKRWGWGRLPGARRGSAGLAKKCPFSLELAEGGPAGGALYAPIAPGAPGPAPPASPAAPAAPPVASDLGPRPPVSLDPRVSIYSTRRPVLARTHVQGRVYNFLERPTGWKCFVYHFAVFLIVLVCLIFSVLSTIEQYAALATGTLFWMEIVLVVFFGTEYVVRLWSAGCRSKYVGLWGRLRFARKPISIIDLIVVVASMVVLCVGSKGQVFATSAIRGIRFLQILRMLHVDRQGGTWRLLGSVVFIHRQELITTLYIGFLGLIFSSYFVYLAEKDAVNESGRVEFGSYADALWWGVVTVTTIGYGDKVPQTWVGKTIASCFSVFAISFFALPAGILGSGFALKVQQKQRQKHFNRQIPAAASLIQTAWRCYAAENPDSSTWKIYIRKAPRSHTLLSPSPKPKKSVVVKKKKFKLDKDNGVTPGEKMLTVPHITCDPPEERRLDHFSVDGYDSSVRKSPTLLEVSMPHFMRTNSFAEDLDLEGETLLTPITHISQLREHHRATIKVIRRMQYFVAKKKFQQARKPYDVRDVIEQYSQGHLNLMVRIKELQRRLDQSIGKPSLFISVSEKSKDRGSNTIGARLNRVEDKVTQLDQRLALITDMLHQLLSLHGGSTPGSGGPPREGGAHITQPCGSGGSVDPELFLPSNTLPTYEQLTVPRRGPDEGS
Method in brief: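 Material: CHO cells stably expressing the KCNQ1 potassium channel / Times: dye 90 min then compound 20 min, both at room temperature / Detection: kinetic thallium influx fluorescence with FluxOR dye, 10 s baseline, 110 s post-stimulus / Benchmarks: buffer-only wells as 0% and R-L3 activator as 100% / Replicates: each compound tested in duplicate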

[3] = biological target: Potassium voltage-gated channel subfamily KQT member 2 (Rattus norvegicus) (UniProt O88943); assay: rat KCNQ2 channel potentiation, selectivity assay for KCNQ1 potentiator project, KCNQ2-CHO-K1 cells (AID 493009); conditions: FluxOR thallium flux fluorescence, at 10 µM; active compounds read high, scaled: buffer 0, activator control 100;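 also: assay conditions were tuned for KCNQ1 rather than KCNQ2 modulators; signal is max minus min fluorescence divided by baseline after thallium stimulus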
Potassium voltage-gated channel subfamily KQT member 2 (Rattus norvegicus), sequence (O88943 whole entry, looked up): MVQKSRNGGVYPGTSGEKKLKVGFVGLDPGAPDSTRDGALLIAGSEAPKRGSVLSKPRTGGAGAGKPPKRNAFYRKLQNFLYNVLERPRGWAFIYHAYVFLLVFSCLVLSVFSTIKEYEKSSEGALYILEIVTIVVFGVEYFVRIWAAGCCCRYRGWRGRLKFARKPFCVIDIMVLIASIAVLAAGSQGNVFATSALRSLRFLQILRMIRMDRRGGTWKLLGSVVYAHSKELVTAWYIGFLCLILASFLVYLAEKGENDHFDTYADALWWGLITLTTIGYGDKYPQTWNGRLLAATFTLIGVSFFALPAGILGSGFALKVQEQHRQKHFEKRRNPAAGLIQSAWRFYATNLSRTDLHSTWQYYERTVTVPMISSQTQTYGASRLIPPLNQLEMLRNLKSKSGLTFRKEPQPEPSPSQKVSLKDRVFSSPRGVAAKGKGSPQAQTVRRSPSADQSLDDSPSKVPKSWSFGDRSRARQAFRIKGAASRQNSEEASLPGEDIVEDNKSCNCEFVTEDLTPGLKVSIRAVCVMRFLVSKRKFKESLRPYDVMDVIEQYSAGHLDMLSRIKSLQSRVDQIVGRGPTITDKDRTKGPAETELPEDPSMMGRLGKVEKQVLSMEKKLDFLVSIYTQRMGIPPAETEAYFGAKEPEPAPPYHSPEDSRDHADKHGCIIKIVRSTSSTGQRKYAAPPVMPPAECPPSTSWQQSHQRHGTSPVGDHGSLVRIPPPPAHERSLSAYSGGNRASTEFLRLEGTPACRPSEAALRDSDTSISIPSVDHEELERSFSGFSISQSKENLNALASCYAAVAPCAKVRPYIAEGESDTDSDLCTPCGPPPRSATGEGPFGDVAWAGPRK

[4] = biological target: Potassium voltage-gated channel subfamily KQT member 1 (Homo sapiens) (UniProt P51787); assay: KCNQ1 channel current potentiators, confirmation, orthogonal assay for KCNQ1 potentiator project, IonWorks patch clamp, KCNQ1-CHO cells (AID 493184;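 active = current rise at least 3 SD above the untreated control mean in each of two repeat wells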); conditions: automated patch clamp current, at 10 µM; active compounds read high
Method in brief: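 Probe or stimulus: depolarizing pulse to +40 mV from -90 mV; Material: CHO cells carrying KCNQ1; Compound: one dose, 10 µM final; Signal: automated voltage clamp, amphotericin B perforated patch; Read-out basis: percent current increase versus pre-compound level; Buffer or medium: pH 7.4 external bath; Replication: duplicates.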

| SMILES | outcome [1] | outcome [2] | outcome [3] | outcome [4] | activation [1] | potentiation [2] | potentiation [3] |
| --- | --- | --- | --- | --- | --- | --- | --- |
| Cc1nc(NCCc2cnc[nH]2)c2oc3ccccc3c2n1 | inactive | inactive | inactive | inactive |  |  |  |
| Cc1cc(NS(=O)(=O)c2ccc(NC(=O)C(C)Oc3ccccc3Cl)cc2)no1 (stereo unspecified) | inactive | inactive | inactive | inactive |  |  |  |
| Cc1ccc2cccnc2c1NC(=S)NC(=O)c1ccccc1 | inactive | inactive | inactive | inactive |  |  |  |
| O=C(NC(=S)NC1CCCCC1)c1ccc(F)cc1 | inactive | inactive | inactive | inactive |  |  |  |
| O=C(O)c1c2c(nc3ccccc13)/C(=C/c1cccc([N+](=O)[O-])c1)CCC2 |  |  |  | inactive | 172% (active) | 64% (active) | 199% (active) |
| O=C(Oc1c(-c2ccco2)oc2ccccc2c1=O)c1cccnc1 | inactive |  |  | inactive |  | 39.5% (active) | 187% (active) |
| CC12CCC(C(=O)N(CSC(=S)N/N=C\c3ccccc3Cl)C1=O)C2(C)C (stereo unspecified) |  |  |  | inactive | 178% (active) | 47% (active) | 152% (active) |
| CC(NC(=O)CS(=O)(=O)c1ccccc1)c1ccccc1 (stereo unspecified) | inactive | inactive | inactive | inactive |  |  |  |
| CCOc1ccc(S(=O)(=O)N2CCCC(C(=O)NCCN3CCOCC3)C2)cc1Cl (stereo unspecified) |  |  |  | inactive | 260% (active) | 108% (active) | 250% (active) |
| COc1ccc(C2NC(c3ccc(OC)c(OC)c3OC)C(C)C(=O)C2C)c(OC)c1OC (stereo unspecified) | inactive | inactive | inactive | inactive |  |  |  |
| CC(=O)NC(CC(=O)O)C(=O)O (stereo unspecified) | inactive | inactive | inactive | inactive |  |  |  |
| NS(=O)(=O)c1ccc(NC(=S)Nc2ccc(OCc3ccccc3)cc2)cc1 | inactive | inactive | inactive | inactive |  |  |  |
| Cc1ccc2nc(NC(=O)c3ccc(Br)o3)sc2c1 | inactive | inactive | inactive | inactive |  |  |  |
| CCc1ccc(-c2c(C)sc(NC(C)=O)c2C(N)=O)cc1 | inactive | inactive | inactive | inactive |  |  |  |
| CCn1nc(C)c(CNC(=O)C2CCC(=O)N(Cc3cccc(F)c3)C2)c1C (stereo unspecified) | inactive | inactive | inactive | inactive |  |  |  |
| Cc1cc(Cl)c(S(=O)(=O)Nc2ccc3c(c2)OCO3)cc1OCC(N)=O | inactive | inactive | inactive | inactive |  |  |  |
| CC1CCC(n2c(=S)[nH]c3ccccc3c2=O)CC1 (stereo unspecified) |  |  |  | inactive | 234% (active) | 70% (active) | 243% (active) |
| CC(C)CCn1c(=O)c2ccccc2n2c(=S)[nH]nc12 | inactive | inactive | inactive | inactive |  |  |  |
| CCOC(=O)Cc1csc(NC(=S)NC(=O)C(C)(C)C)n1 |  | inactive | inactive | inactive | 136% (active) |  |  |
| C/C(=N/NC(=S)Nc1cccc(C)c1)c1cccc([N+](=O)[O-])c1 | inactive |  | inactive | inactive |  | 44.5% (active) |  |

| SMILES | outcome [1] | outcome [2] | outcome [3] | outcome [4] | activation [1] | potentiation [2] | potentiation [3] |
| --- | --- | --- | --- | --- | --- | --- | --- |
| COC(=O)C1CCCN1C(=O)COc1ccc(Br)cc1Cl (stereo unspecified) |  |  |  | inactive | 206% (active) | 48.5% (active) | 198% (active) |
| CC(C)N(Cc1ccccc1)C(=S)NC(=O)C1(C)CC1(Cl)Cl (stereo unspecified) |  |  |  | inactive | 357% (active) | 138% (active) | 354% (active) |
| NC(N)=N/N=C/c1ccccc1OC(F)F | inactive | inactive | inactive | inactive |  |  |  |
| Cc1ccc(C2=CSC3=NS(=O)(=O)CCN23)cc1 | inactive | inactive | inactive | inactive |  |  |  |
| COC(=O)c1ccc(COC(=O)c2ccccc2OC)cc1 | inactive | inactive | inactive | inactive |  |  |  |
| Cc1cccc(NC(=O)C(=O)NNC(=O)c2ccc(C(C)(C)C)cc2)c1 |  |  |  | inactive | 485% (active) | 179% (active) | 483% (active) |
| O=C(NC(=S)Nc1ccccc1N1CCCC1)c1cccc(F)c1 | inactive |  |  | inactive |  | 37% (active) | 144% (active) |
| CCOC(=O)c1cc2c(=O)n3ccccc3nc2n(CCCOC)c1=NC(=O)c1ccncc1 | inactive | inactive | inactive | inactive |  |  |  |
| c1ccc2c(OCCCCN3CCOCC3)cccc2c1 | inactive | inactive | inactive | inactive |  |  |  |
| O=C1CN(C(=O)CSc2nc3cc(Cl)ccc3c(=O)n2Cc2ccccc2)c2ccccc2N1 | inactive |  | inactive | inactive |  | 22.5% (active) |  |
| COc1ccc(C(=O)CC(=O)C(=O)Nc2ccccc2Cl)cc1 |  |  | inactive | inactive | 139% (active) | 25% (active) |  |
| CCOC(=O)Nc1ccc2c(c1)N(CCCN(C)C)c1ccccc1CC2 | inactive | inactive | inactive | inactive |  |  |  |
| COc1ccccc1NC(=O)CCN1CCN(c2ccc(Cl)cc2)CC1 | inactive | inactive | inactive | inactive |  |  |  |
| O=C(NC(=S)N(Cc1ccccc1)Cc1ccccc1)c1ccccc1F |  |  |  | inactive | 225% (active) | 208% (active) | 338% (active) |
| CC(=O)c1c(N)[nH]c(-c2ccccc2)nc1=S | inactive | inactive | inactive | inactive |  |  |  |
| Cc1ccc(C(=O)NC(=S)N(C)Cc2ccccc2)cc1 |  |  |  | inactive | 146% (active) | 46% (active) | 178% (active) |
| NC(=O)c1ccccc1NC(=O)N1CCOCC1 | inactive | inactive | inactive | inactive |  |  |  |
| Cc1cccc(S(=O)(=O)Nc2cccc3c2C(=O)c2ccccc2-3)c1 | inactive |  |  | inactive |  | 43.5% (active) | 152% (active) |
| COc1ccc(C(=O)Nc2ccnn2C2CCN(Cc3ccncc3)CC2)cc1 | inactive | inactive | inactive | inactive |  |  |  |
| CN(CC(=O)Nc1c(Cl)cccc1Cl)C(=O)c1n[nH]c2ccccc12 | inactive | inactive | inactive | inactive |  |  |  |

| SMILES | outcome [1] | outcome [2] | outcome [3] | outcome [4] | activation [1] | potentiation [2] | potentiation [3] |
| --- | --- | --- | --- | --- | --- | --- | --- |
| O=C(NC(=S)N1CCN(c2ccccc2)CC1)c1ccccc1 |  |  |  | inactive | 226% (active) | 71% (active) | 281% (active) |
| CC(=O)Nc1ccc(/C=N/N2C(=O)NC(C)(c3ccc(OC(F)F)cc3)C2=O)cc1 (stereo unspecified) |  |  |  | inactive | 219% (active) | 100% (active) | 234% (active) |
| CCn1c(=S)[nH]c2c(c1=O)C(C)(C)Cc1ccccc1-2 |  | inactive | inactive | inactive | 150% (active) |  |  |
| CCc1ccc2nc(N(CCCN(C)C)C(=O)c3ccc(S(=O)(=O)N4CCCc5ccccc54)cc3)sc2c1 | inactive | inactive | inactive | inactive |  |  |  |
| Nc1cc(=O)[nH]c(SCC(=O)N2CCN(S(=O)(=O)c3ccc4ccccc4c3)CC2)n1 | inactive | inactive | inactive | inactive |  |  |  |
| CC1(C)CC(=O)C2=C(C1)c1c(ccc3ccccc13)NC2c1cc([N+](=O)[O-])cc([N+](=O)[O-])c1O (stereo unspecified) | inactive | inactive | inactive | inactive |  |  |  |
| O=C(NNc1nc2c(F)cc(F)cc2s1)c1ccccc1 | inactive | inactive | inactive | inactive |  |  |  |
| S=c1nc(-c2ccccc2)[nH]n1-c1ccccc1 |  |  |  | inactive | 504% (active) | 210% (active) | 532% (active) |
| CCOC(=O)C1=NN(C(=O)c2ccc(OC)cc2)C(O)(c2ccc(Cl)cc2)C1 (stereo unspecified) |  |  |  | inactive | 456% (active) | 136% (active) | 428% (active) |
| O=c1c2ccccc2nc(-c2ccc(Cl)c(Cl)c2)n1O |  |  |  | inactive | 518% (active) | 244% (active) | 558% (active) |
| O=C(c1ccc(COc2ccc(Cl)cc2)o1)N1CCN(Cc2ccc3c(c2)OCO3)CC1 | inactive |  | inactive | inactive |  | 25% (active) |  |
| COCCCNC(=O)CC(NS(=O)(=O)c1ccc(F)cc1)c1ccc(OC)cc1 (stereo unspecified) | inactive | inactive | inactive | inactive |  |  |  |
| O=C(NC(=S)N1CCCC1)c1ccc(Cl)cc1 |  | inactive | inactive | inactive | 150% (active) |  |  |
| N=c1sccn1CC(=O)N1N=C(c2ccc(Cl)cc2)CC1c1ccco1 (stereo unspecified) | inactive | inactive | inactive | inactive |  |  |  |
| O=C(Nc1cccc2cccnc12)c1ccc(Br)o1 | inactive | inactive | inactive | inactive |  |  |  |
| Fc1cccc2sc(Nc3nnc(-c4ccccc4)o3)nc12 |  |  |  | inactive | 531% (active) | 198% (active) | 481% (active) |
| Cc1ncc(CN2CCC(CO)(CCc3ccccc3)CC2)s1 | inactive | inactive | inactive | inactive |  |  |  |
| O=C(/C=C/c1ccco1)Nc1scc(-c2ccccc2)c1C(=O)O | inactive | inactive | inactive | inactive |  |  |  |
| CCOc1ccc2[nH]c(=O)c(CN(CCN3CCCC3)C(=S)Nc3ccccc3OCC)cc2c1 |  | inactive |  | inactive | 137% (active) |  | 164% (active) |
